# Assay results reported in ChEMBL document CHEMBL4371073, “Improvement of Aqueous Solubility of Lapatinib-Derived Analogues: Identification of a Quinolinimine Lead for Human African Trypanosomiasis Drug Development” (J Med Chem, 2019).
# Assay: Stability in presence of GSH at 2.3 mg up to 24 hrs by LC-MS analysis
# Assay type: physicochemical
# Conditions: not given
row,Structure (SMILES),Stability
1,CN1CCCN(c2ncc(-c3ccc4/c(=N/c5cnccn5)ccn(C)c4c3)cn2)CC1,Stable

# Assay: Stability in presence of sodium cyanide at 2.3 mg up to 24 hrs by LC-MS analysis
# Assay type: physicochemical
# Conditions: not given
row,Structure (SMILES),Stability
1,CN1CCCN(c2ncc(-c3ccc4/c(=N/c5cnccn5)ccn(C)c4c3)cn2)CC1,Stable

# Assay: Chemical stability in 0.01 N NaOH solution at 2 mg up to 16 hrs by LC-MS analysis
# Assay type: physicochemical
# Conditions: not given
row,Structure (SMILES),Stability
1,CN1CCCN(c2ncc(-c3ccc4/c(=N/c5cnccn5)ccn(C)c4c3)cn2)CC1,Stable

# Assay: Intrinsic clearance in human liver microsomes by LC-MS/MS analysis
# Assay type: ADME, Microsome
# Conditions: liver microsomes, read-out: CLH
# Procedure, shortened: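 Human liver microsomes were incubated with compound and samples analyzed by LC/MS/MS. Clint is expressed as μL/min/mg.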
row,Structure (SMILES),microsomal CLint [µL/min/mg]
1,CN(CCNc1ncc(-c2ccc3c(Nc4cnccn4)ccnc3c2)cn1)C(=O)OC(C)(C)C,> 300
2,CN1CCN(c2ncc(-c3ccc4c(Nc5cnccn5)ccnc4c3)cn2)CC1,180

# Same assay, conditions: microsomes
row,Structure (SMILES),Microsomal intrinsic clearance [µL/min/mg]
1,COC(=O)[C@@H]1CCCN1c1ncc(-c2ccc3c(Nc4cnccn4)ccnc3c2)cn1,220
2,CCN1CCN(c2ncc(-c3ccc4c(Nc5cnccn5)ccnc4c3)cn2)CC1,> 300
3,CCCN1CCCN(c2ncc(-c3ccc4c(Nc5cnccn5)ccnc4c3)cn2)CC1,300
4,NCCNc1ncc(-c2ccc3c(Nc4cnccn4)ccnc3c2)cn1,86
5,CCN1CCCN(c2ncc(-c3ccc4c(Nc5cnccn5)ccnc4c3)cn2)CC1,200
6,c1cnc(Nc2ccnc3cc(-c4cnc(N5CCCCCC5)nc4)ccc23)cn1,> 300
7,CN1CC2(CCN(c3ncc(-c4ccc5c(Nc6cnccn6)ccnc5c4)cn3)C2)C1,43
8,c1cnc(Nc2ccnc3cc(-c4cnc(N5CCNCC5)nc4)ccc23)cn1,30
9,CN1C[C@H]2C[C@@H]1CN2c1ncc(-c2ccc3c(Nc4cnccn4)ccnc3c2)cn1,41
10,CN1C[C@@H]2C[C@H]1CN2c1ncc(-c2ccc3c(Nc4cnccn4)ccnc3c2)cn1,37
11,CC(C)(C)OC(=O)NCCNc1ncc(-c2ccc3c(Nc4cnccn4)ccnc3c2)cn1,> 300
12,CN1CCN(c2ncc(Nc3ccc4c(Nc5cnccn5)ccnc4c3)cn2)CC1,46
13,Cc1cncc(Nc2ccnc3cc(-c4cnc(N5CCCN(C)CC5)nc4)ccc23)n1,72
14,CN1CCCN(c2ncc(-c3ccc4c(Nc5cnccn5)ccnc4c3)cn2)CC1,77
15,CCn1cc/c(=N\c2cnccn2)c2ccc(-c3cnc(N4CCCN(C)CC4)nc3)cc21,38
16,COc1ccc(NC(=O)c2ccc(-c3cnc(N4CCCN(C)CC4)nc3)cc2O)cc1Cl,24

row,Structure (SMILES),Microsomal intrinsic clearance [µL/min/mg]
1,CN1CCN(c2ncc(-c3ccc4c(NC5CCOCC5)ccnc4c3)cn2)CC1,94
2,CN1CCC2(CCN(c3ncc(-c4ccc5c(Nc6cnccn6)ccnc5c4)cn3)C2)C1 (stereo not drawn),77
3,CN1CCN(c2ncc(-c3ccc4c(NCC5CCOCC5)ccnc4c3)cn2)CC1,170
4,CN1CCN(c2ncc(-c3ccc4c(Nc5cnccn5)ccnc4c3)cn2)CC1.Cl,160
5,Cc1cnc(Nc2ccnc3cc(-c4cnc(N5CCCN(C)CC5)nc4)ccc23)cn1,100
6,CN1CCN(c2ncc(-c3ccc4c(Nc5cnccn5)ccnc4c3)cn2)CC1.O=C(O)CC(O)(CC(=O)O)C(=O)O,190
7,CN1CCN(c2ncc(-c3ccc4c(N[C@@H]5CCCC[C@H]5O)ccnc4c3)cn2)CC1,160
8,O=C(O)[C@@H]1CCCN1c1ncc(-c2ccc3c(Nc4cnccn4)ccnc3c2)cn1,< 3
9,CN1CCN(c2ccc(-c3ccc4c(Nc5cnccn5)ccnc4c3)cc2)CC1,61
10,CN(C)CCN(C)c1ncc(-c2ccc3c(Nc4cnccn4)ccnc3c2)cn1,45
11,CN1CCCN(c2ncc(-c3ccc4c(N(C)c5cnccn5)ccnc4c3)cn2)CC1,170
12,Cc1nccnc1Nc1ccnc2cc(-c3cnc(N4CCCN(C)CC4)nc3)ccc12,79
13,CCCn1cc/c(=N\c2cnccn2)c2ccc(-c3cnc(N4CCCN(C)CC4)nc3)cc21,51
14,O=C(O)CN1CCN(c2ncc(-c3ccc4c(Nc5cnccn5)ccnc4c3)cn2)CC1,53
15,CN1CCN(c2ncc(-c3ccc4c(NC5CCCCC5)ccnc4c3)cn2)CC1,300
16,CN1CCN(c2ncc(-c3ccc4c(Nc5cnccn5)ccnc4c3)cn2)CC1.CS(=O)(=O)O,170

# Assay: Chemical stability in 0.01 N HCl solution at 2 mg up to 16 hrs by LC-MS analysis
# Assay type: physicochemical
# Conditions: not given
row,Structure (SMILES),Stability
1,CN1CCCN(c2ncc(-c3ccc4/c(=N/c5cnccn5)ccn(C)c4c3)cn2)CC1,Stable
